Experimental data: ChEMBL document CHEMBL1146375, “Synthetic studies on novel benzimidazolopeptides with antimicrobial, cytotoxic and anthelmintic potential” (2007)
Values after ≈ are worked out from the molar mass of the structure shown.

system: Bacillus subtilis; test: Antibacterial activity against Bacillus subtilis NCIM 2063 after 18 hrs by disc diffusion method; format: functional; settings: not given
Outline: (§1)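 Modified Kirby-Bauer disc diffusion. Plates inoculated with spore suspension (about 6 × 10⁴ spores mL^-1). Sterile 6 mm paper discs carried test samples at 10 mg mL^-1; ciprofloxacin disc as reference, DMF disc as negative control. Plates held 18 h at 37 °C. Inhibition zone diameters (mm) averaged over triplicate sets.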

SMILES	inhibition zone (IZ)
COC(=O)[C@H](Cc1cnc[nH]1)NC(=O)[C@H](Cc1cnc[nH]1)NC(=O)c1cc(-c2nc3cc(C)c(C)cc3[nH]2)ccc1O	13 mm

system: Staphylococcus aureus; test: Antibacterial activity against Staphylococcus aureus NCIM 2079 after 18 hrs by disc diffusion method; format: functional; settings: not given; outline: as §1

SMILES	inhibition zone (IZ)
COC(=O)[C@H](Cc1cnc[nH]1)NC(=O)[C@H](Cc1cnc[nH]1)NC(=O)c1cc(-c2nc3cc(C)c(C)cc3[nH]2)ccc1O	11 mm

system: Pseudomonas aeruginosa; test: Antibacterial activity against Pseudomonas aeruginosa NCIM 2034 after 18 hrs by disc diffusion method; format: functional; settings: not given; outline: as §1

SMILES	inhibition zone (IZ)
COC(=O)[C@H](Cc1cnc[nH]1)NC(=O)[C@H](Cc1cnc[nH]1)NC(=O)c1cc(-c2nc3cc(C)c(C)cc3[nH]2)ccc1O	21 mm

system: Escherichia coli; test: Antibacterial activity against Escherichia coli NCIM 2065 after 18 hrs by disc diffusion method; format: functional; settings: not given; outline: as §1

SMILES	inhibition zone (IZ)
COC(=O)[C@H](Cc1cnc[nH]1)NC(=O)[C@H](Cc1cnc[nH]1)NC(=O)c1cc(-c2nc3cc(C)c(C)cc3[nH]2)ccc1O	17 mm

system: Candida albicans; test: Antifungal activity against Candida albicans MUCC 29 after 48 hrs by disc diffusion method; format: functional; settings: not given
Outline: (§2)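 Agar well diffusion on plates inoculated with spore suspension in normal saline from cultures on Sabouraud's broth. Wells punched and loaded with test samples or griseofulvin at 10 mg mL^-1, with DMSO as negative control. Incubated 48 h at 37 °C.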

SMILES	inhibition zone (IZ)
COC(=O)[C@H](Cc1cnc[nH]1)NC(=O)[C@H](Cc1cnc[nH]1)NC(=O)c1cc(-c2nc3cc(C)c(C)cc3[nH]2)ccc1O	20 mm

system: Microsporum audouinii; test: Antifungal activity against Microsporum audouinii MUCC 545 after 48 hrs by disc diffusion method; format: functional; settings: not given; outline: as §2

SMILES	inhibition zone (IZ)
COC(=O)[C@H](Cc1cnc[nH]1)NC(=O)[C@H](Cc1cnc[nH]1)NC(=O)c1cc(-c2nc3cc(C)c(C)cc3[nH]2)ccc1O	11 mm

system: Trichophyton benhamiae; test: Antifungal activity against Trichophyton mentagrophytes MUCC 665 after 48 hrs by disc diffusion method; format: functional, Arthroderma benhamiae; settings: not given; outline: as §2

SMILES	inhibition zone (IZ)
COC(=O)[C@H](Cc1cnc[nH]1)NC(=O)[C@H](Cc1cnc[nH]1)NC(=O)c1cc(-c2nc3cc(C)c(C)cc3[nH]2)ccc1O	15 mm

system: Aspergillus niger; test: Antifungal activity against Aspergillus niger MUCC 177 after 48 hrs by disc diffusion method; format: functional; settings: not given; outline: as §2

SMILES	inhibition zone (IZ)
COC(=O)[C@H](Cc1cnc[nH]1)NC(=O)[C@H](Cc1cnc[nH]1)NC(=O)c1cc(-c2nc3cc(C)c(C)cc3[nH]2)ccc1O	17 mm

system: Bacillus subtilis; test: Antibacterial activity against Bacillus subtilis NCIM 2063 after 18 hrs by tube dilution method; format: functional; settings: NCIM 2063, 18 h
Outline: (§3)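 Tube dilution MIC. Stock diluted in sterile broth to seven concentrations from 200 to 3.1 […]. Each tube inoculated with one loopful of test bacterium and incubated 18 h at 37 °C. MIC read from presence or absence of growth.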

SMILES	MIC
COC(=O)[C@H](Cc1cnc[nH]1)NC(=O)[C@H](Cc1cnc[nH]1)NC(=O)c1cc(-c2nc3cc(C)c(C)cc3[nH]2)ccc1O	6 µg/mL (≈ 10.5 µM)

system: Staphylococcus aureus; test: Antibacterial activity against Staphylococcus aureus NCIM 2079 after 18 hrs by tube dilution method; format: functional; settings: NCIM 2079, 18 h; outline: as §3

SMILES	MIC
COC(=O)[C@H](Cc1cnc[nH]1)NC(=O)[C@H](Cc1cnc[nH]1)NC(=O)c1cc(-c2nc3cc(C)c(C)cc3[nH]2)ccc1O	12.5 µg/mL (≈ 21.9 µM)

system: Pseudomonas aeruginosa; test: Antibacterial activity against Pseudomonas aeruginosa NCIM 2034 after 18 hrs by tube dilution method; format: functional; settings: NCIM 2034, 18 h; outline: as §3

SMILES	MIC
COC(=O)[C@H](Cc1cnc[nH]1)NC(=O)[C@H](Cc1cnc[nH]1)NC(=O)c1cc(-c2nc3cc(C)c(C)cc3[nH]2)ccc1O	6 µg/mL (≈ 10.5 µM)

system: Escherichia coli; test: Antibacterial activity against Escherichia coli NCIM 2065 after 18 hrs by tube dilution method; format: functional; settings: NCIM 2065, 18 h

SMILES	MIC
COC(=O)[C@H](Cc1cnc[nH]1)NC(=O)[C@H](Cc1cnc[nH]1)NC(=O)c1cc(-c2nc3cc(C)c(C)cc3[nH]2)ccc1O	12.5 µg/mL (≈ 21.9 µM)

system: Candida albicans; test: Antifungal activity against Candida albicans MUCC 29 after 48 hrs by tube dilution method; format: functional; settings: not given
Outline: (§4)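 Tube dilution MIC as for bacteria (seven concentrations, 200–3.1 […]), with DMSO in place of DMF. Tubes inoculated with fungal culture and incubated 48 h at 37 °C. MIC read from presence or absence of growth.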

SMILES	MIC
COC(=O)[C@H](Cc1cnc[nH]1)NC(=O)[C@H](Cc1cnc[nH]1)NC(=O)c1cc(-c2nc3cc(C)c(C)cc3[nH]2)ccc1O	6 µg/mL (≈ 10.5 µM)

system: Microsporum audouinii; test: Antifungal activity against Microsporum audouinii MUCC 545 after 48 hrs by tube dilution method; format: functional; settings: not given; outline: as §4

SMILES	MIC
COC(=O)[C@H](Cc1cnc[nH]1)NC(=O)[C@H](Cc1cnc[nH]1)NC(=O)c1cc(-c2nc3cc(C)c(C)cc3[nH]2)ccc1O	6 µg/mL (≈ 10.5 µM)

system: Trichophyton benhamiae; test: Antifungal activity against Trichophyton mentagrophytes MUCC 665 after 48 hrs by tube dilution method; format: functional, Arthroderma benhamiae; settings: not given; outline: as §4

SMILES	MIC
COC(=O)[C@H](Cc1cnc[nH]1)NC(=O)[C@H](Cc1cnc[nH]1)NC(=O)c1cc(-c2nc3cc(C)c(C)cc3[nH]2)ccc1O	6 µg/mL (≈ 10.5 µM)

system: Eudrilus; test: Anthelmintic activity against Eudrilus sp. assessed as mean paralyzing time; format: functional; settings: not given
Outline: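 Earthworms exposed to test suspensions at 2 mg mL^-1 (0.2% w/v), made by triturating compound with Tween 80 (0.5%) and distilled water, then mechanically stirred 30 min. Mebendazole suspension prepared alike as reference. Paralysis and death times recorded; death confirmed by no movement in 50 °C water. Means from triplicate sets.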

SMILES	Time
COC(=O)[C@H](Cc1cnc[nH]1)NC(=O)[C@H](Cc1cnc[nH]1)NC(=O)c1cc(-c2nc3cc(C)c(C)cc3[nH]2)ccc1O	10.38 min
